Data from ChEMBL document CHEMBL1800004, “Discovery of 4-anilinofuro[2,3-b]quinoline derivatives as selective and orally active compounds against non-small-cell lung cancers” (J Med Chem, 2011).

Tests used:
Type in all cases: functional
SF-268 [1] = experiment: Anticancer activity against human SF268 cells assessed as cell growth at 4 ug/mL after 48 hrs by SRB assay relative to control; conditions: SF-268, 48 h, read-out: Activity
In short: (§1)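 Cells were inoculated and preincubated in microtiter plates. Compounds were dissolved in DMSO, diluted in culture medium, and tested at 20.0 and 4.0 μg/mL for 48 h. The end-point used sulforhodamine B protein staining, and growth was expressed as percent of untreated control cells.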

NCI-H460 [2] = experiment: Anticancer activity against human NCI-H460 cells assessed as cell growth at 20 ug/mL after 48 hrs by SRB assay relative to control; conditions: NCI-H460, 48 h, read-out: Activity; in short: as §1
NCI-H460 [3] = experiment: Anticancer activity against human NCI-H460 cells assessed as cell growth at 4 ug/mL after 48 hrs by SRB assay relative to control; conditions: NCI-H460, 48 h, read-out: Activity; in short: as §1
MCF7 [4] = experiment: Anticancer activity against human MCF7 cells assessed as cell growth at 4 ug/mL after 48 hrs by SRB assay relative to control; conditions: MCF7, 48 h, read-out: Activity; in short: as §1
MCF7 [5] = experiment: Anticancer activity against human MCF7 cells assessed as cell growth at 20 ug/mL after 48 hrs by SRB assay relative to control; conditions: MCF7, 48 h, read-out: Activity; in short: as §1
SF-268 [6] = experiment: Anticancer activity against human SF268 cells assessed as cell growth at 20 ug/mL after 48 hrs by SRB assay relative to control; conditions: SF-268, 48 h, read-out: Activity; in short: as §1

SMILES	growth at 4 µg/mL (SF-268 [1]) [%]	growth at 20 µg/mL (NCI-H460 [2]) [%]	growth at 4 µg/mL (NCI-H460 [3]) [%]	growth at 4 µg/mL (MCF7 [4]) [%]	growth at 20 µg/mL (MCF7 [5]) [%]	growth at 20 µg/mL (SF-268 [6]) [%]
COc1ccc2c(Nc3ccc(/C(C)=N/OCCCN)cc3)c3c(Cl)coc3nc2c1	109	8	91	101	3	48
COc1ccc2c(Nc3ccc(/C(C)=N/OCCCCN4CCOCC4)cc3)c3ccoc3nc2c1	110	21	89	83	75	44
CNC(=O)c1ccc(Nc2c3ccc(OC)cc3nc3occ(Cl)c23)cc1	52	27	58	72	47	35
COc1ccc2c(Nc3ccc(/C(C)=N/OCCCN(C)C)cc3)c3ccoc3nc2c1	90	5	82	59	2	3
NC(=O)c1ccc(Nc2c3ccccc3nc3occ(Cl)c23)cc1	97	97	97	93	92	97
COc1ccc2c(Nc3ccc(S(N)(=O)=O)cc3)c3c(Cl)coc3nc2c1		17	97	90	33	
C/C(=N\OCCN(C)C)c1ccc(Nc2c3ccccc3nc3occ(Cl)c23)cc1	71	-1	68	70	-3	2
C/C(=N\OCCCN(C)C)c1ccc(Nc2c3ccccc3nc3occ(Cl)c23)cc1	66	1	52	61	1	1
C/C(=N\OCCCCN1CCOCC1)c1ccc(Nc2c3ccccc3nc3occc23)cc1	125	-1	118	76	-2	2
COc1ccc2c(Nc3ccc(/C(C)=N/OCCN4CCCCC4)cc3)c3c(Cl)coc3nc2c1	112	3	67	56	-1	48
COc1ccc2c(Nc3ccc(/C(C)=N/OCCN(C)C)cc3)c3c(Cl)coc3nc2c1	102	-1	74	51	-2	-1
C/C(=N\OCCN1CCCC1)c1ccc(Nc2c3ccccc3nc3occc23)cc1	66	1	54	64	6	-3
NS(=O)(=O)c1ccc(Nc2c3ccccc3nc3occ(Cl)c23)cc1	98	79	86	91	90	96
COc1ccc2c(Nc3ccc(/C(C)=N/OCCCN(C)C)cc3)c3c(Cl)coc3nc2c1	103	4	66	66	1	1
COc1ccc2c(Nc3ccc(/C(C)=N/OCCN4CCOCC4)cc3)c3ccoc3nc2c1	110	44	96	76	25	92
C/C(=N\OCCCN(C)C)c1ccc(Nc2c3ccccc3nc3occc23)cc1	62	7	52	84	22	0
COc1ccc2c(Nc3ccc(/C(C)=N/OCCN4CCCC4)cc3)c3c(Cl)coc3nc2c1	102	5	53	55	1	5
COc1ccc2c(Nc3ccc(/C(C)=N/OCCN4CCCC4)cc3)c3ccoc3nc2c1	104	5	69	63	3	6
COc1ccc2c(Nc3ccc(/C(C)=N/OCCN(C)C)cc3)c3ccoc3nc2c1	91	-1	75	67	-1	1
C/C(=N\OCCN(C)C)c1ccc(Nc2c3ccccc3nc3occc23)cc1	81	0	94	59	0	-5
C/C(=N\OCCN1CCOCC1)c1ccc(Nc2c3ccccc3nc3occc23)cc1	121	23	108	120	56	32
C/C(=N\OCCCCN1CCOCC1)c1ccc(Nc2c3ccccc3nc3occ(Cl)c23)cc1	115	3	91	75	-3	3
COc1ccc2c(Nc3ccc(C(=O)NCCN(C)C)cc3)c3c(Cl)coc3nc2c1	119	60	112	97	44	68
COc1ccc2c(Nc3ccc(/C(C)=N/OCCCCN4CCOCC4)cc3)c3c(Cl)coc3nc2c1	110	20	87	96	5	99
COc1ccc2c(Nc3ccc(C(=O)NCCCN(C)C)cc3)c3c(Cl)coc3nc2c1	94	36	92	91	72	71
C/C(=N\OCCN1CCCCC1)c1ccc(Nc2c3ccccc3nc3occc23)cc1	96	-1	99	114	3	-3
C/C(=N\OCCN1CCCCC1)c1ccc(Nc2c3ccccc3nc3occ(Cl)c23)cc1	120	3	101	121	26	31
C/C(=N\OCCN1CCOCC1)c1ccc(Nc2c3ccccc3nc3occ(Cl)c23)cc1	121	16	107	112	54	32
COc1ccc2c(Nc3ccc(C(N)=O)cc3)c3c(Cl)coc3nc2c1		77	96	90	66	
